Screening data as filed in PubChem BioAssay.
Beta cell apopt: beta cell apoptosis inhibition; INS-1E cytokine-induced death, ATP luminescence, 48 h; percent of positive-control rescue, neutral wells zero; protection from apoptosis, % (concentration not given with the values); hit rate 0.8% among 300,000; AID 435005;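 active = Every replicate reaches about 75%, or at least half do and their mean reaches it too, limit read from the data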;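 also: higher means more ATP so stronger rescue from cytokine killing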
TMEM16A inh: blocks the mouse calcium-activated chloride channel TMEM16A. hit rate 1.2% among 310,000. normalized B-score (activity score, 25-100; higher = stronger inhibition) at 10 µM. HEK293 TMEM16A/YFP iodide influx fluorescence, ionomycin;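 active = ratio plate-corrected score three or more library SD toward inhibition, starting fluorescence score within five deviations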;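 also: score derived from kinetic fluorescence span divided by baseline fluorescence per well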
Target sequence (Q8BHY3 whole entry, looked up): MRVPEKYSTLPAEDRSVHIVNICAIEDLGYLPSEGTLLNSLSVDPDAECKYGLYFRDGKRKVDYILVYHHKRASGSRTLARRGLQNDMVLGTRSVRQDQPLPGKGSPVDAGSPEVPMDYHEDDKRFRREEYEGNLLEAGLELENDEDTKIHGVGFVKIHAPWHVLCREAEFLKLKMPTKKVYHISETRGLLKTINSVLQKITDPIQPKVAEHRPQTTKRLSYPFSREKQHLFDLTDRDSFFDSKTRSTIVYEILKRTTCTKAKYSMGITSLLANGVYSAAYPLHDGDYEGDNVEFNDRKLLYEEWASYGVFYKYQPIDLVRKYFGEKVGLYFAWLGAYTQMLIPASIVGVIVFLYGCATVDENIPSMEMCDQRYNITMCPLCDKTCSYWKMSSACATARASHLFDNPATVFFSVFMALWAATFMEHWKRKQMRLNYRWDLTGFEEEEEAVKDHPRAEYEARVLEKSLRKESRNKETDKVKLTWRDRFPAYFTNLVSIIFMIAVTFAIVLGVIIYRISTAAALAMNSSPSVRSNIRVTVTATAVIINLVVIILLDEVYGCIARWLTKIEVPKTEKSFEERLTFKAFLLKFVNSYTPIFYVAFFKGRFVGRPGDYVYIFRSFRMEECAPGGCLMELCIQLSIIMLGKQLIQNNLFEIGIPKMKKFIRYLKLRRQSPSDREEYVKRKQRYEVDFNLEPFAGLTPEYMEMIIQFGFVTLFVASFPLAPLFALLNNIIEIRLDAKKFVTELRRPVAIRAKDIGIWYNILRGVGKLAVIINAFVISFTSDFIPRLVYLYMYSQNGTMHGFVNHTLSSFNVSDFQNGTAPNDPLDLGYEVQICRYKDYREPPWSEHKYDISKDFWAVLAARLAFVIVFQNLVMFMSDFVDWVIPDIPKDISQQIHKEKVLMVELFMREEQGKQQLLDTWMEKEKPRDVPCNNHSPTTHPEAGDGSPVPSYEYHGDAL
ANO1 activ: mouse TMEM16A channel activation, primary screen. Q8BHY3. hit rate 0.3% among 340,000. HEK293 TMEM16A/YFP-H148Q/I152L, iodide quench fluorescence; stronger effect = lower value. B-score at 10 µM. AID 623877;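 active = fluorescence-ratio B-score plate-corrected deviation score at least 3 library SD below zero, with starting fluorescence score within 5 deviations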;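 also: channel opened by trigger with iodide after compound preincubation; score built on the fluorescence ratio of max minus min over baseline; more negative score means more quench and so TMEM16A activation or potentiation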
MC4R antagonist: blocks human MC4R cAMP signaling; P32245; MC4R-expressing cells, MTII-stimulated cAMP, LANCE TR-FRET; inhibition, % at 6.5 µM; hit rate 0.48% among 360,000;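 active = inhibition above its plate's cutoff, the mean of tested wells on that plate plus 3 SD, cut at about 29% in these data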
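Material: U2OS-MC4R stable cell line | Reagent: Melanotan II challenge after compound preincubation | Doses: One concentration, 6.5 µM nominal | Incubation: 30-min compound preincubation, 1-h Melanotan II challenge, 1-h detection, room temperature | Signal: TR-FRET cAMP assay | Replicates: One well per compound, no replicates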
CSC inhib: blocks cancer stem cells | hit rate 1.1% among 300,000 | inhibition, % at 7.5 µM | cancer stem cell-like cells viability, luminescence; in the data active = inhibition above about 75%; tested in HMLE shEcad cells
MC4R ag barr: human MC4R agonism via beta-arrestin | hit rate 0.98% among 360,000 | activation, % at 8.9 µM | AID 540308 | U2OS MC4R beta-arrestin complementation, luminescence; percent of melanotan II response, DMSO zero;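 active = activation above a per-plate cutoff, the mean activation of sample wells on that plate plus 3 SD, cut at about 8% in these data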
cAMP nonselect: nonselective cAMP signaling inhibitor, MC4R antagonist counter-screen | hit rate 26% among 1,600 | parental U2OS, forskolin cAMP, LANCE TR-FRET | shares compounds with MC4R antagonist | inhibition, % at 6.5 µM | AID 602193;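 active = mean inhibition over triplicates above the low-control well mean plus 3 SD, set per campaign, cut at about 13% in these data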;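 also: signal is single emission at 671 nm which falls as cellular cAMP rises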
MC4R antag conf: human MC4R cAMP antagonism confirmation. shares compounds with MC4R antagonist. MC4R-expressing cells, MTII-stimulated cAMP, TR-FRET. inhibition, % at 6.5 µM. hit rate 27% among 1,600. AID 602195; in the data active = inhibition above about 29%
Large screens that a line does not name were inactive (follow-up assays come after a bar, where shown). A selection: hits, their analogues and other compounds. The true share with any hit is near 3.8%.

COc1ccc(NS(=O)(=O)c2ccc(C)c(C(=O)NCCCn3ccnc3)c2)cc1	none (no result: Beta cell apopt, TMEM16A inh, ANO1 activ, CSC inhib)
COc1ccc(OC(=O)N2C/C(=C/c3ccccc3)C(=O)/C(=C\c3ccccc3)C2)cc1	MC4R antagonist 33 (no result: Beta cell apopt, TMEM16A inh, CSC inhib) | cAMP nonselect 15 | MC4R antag conf inactive
COc1cc(C(=O)OC2CCOC2=O)cc(Cl)c1OC (stereo unspecified)	MC4R antagonist 30 (no result: CSC inhib) | cAMP nonselect 16 | MC4R antag conf 30
Cc1ccc2nc(-c3ccc(NS(=O)(=O)c4ccccc4)cc3)sc2c1	none
Cc1ccc(S(=O)(=O)NCC(=O)NCC(=O)OCc2c(F)cccc2Cl)cc1	MC4R antagonist 33 | cAMP nonselect 27 | MC4R antag conf 40
O=S(=O)(c1ccc(NC(=S)Nc2ccccc2)cc1)N1CCOCC1	none (no result: Beta cell apopt)
CCCn1nc(C(=O)OCC(=O)Nc2ccc(C)cc2)c2ccccc2c1=O	none (no result: TMEM16A inh)
C/C(=N\NC(=O)c1ccccc1Cl)c1ccccn1	Beta cell apopt 93, MC4R antagonist 29 | cAMP nonselect 29 | MC4R antag conf inactive
Cc1ccc(/C=C/C(=O)N2CCN(S(=O)(=O)c3ccc(C)c(C)c3)CC2)o1	MC4R antagonist 38 | cAMP nonselect inactive | MC4R antag conf inactive
Cc1cc(NC(=O)COc2coc(CN3CCN(c4ccccc4F)CC3)cc2=O)no1	none (no result: Beta cell apopt)
C[C@@H]1CCCCO[C@H](CN(C)C(=O)Nc2ccc(F)cc2)[C@@H](C)CN([C@H](C)CO)C(=O)c2cc(N(C)C)ccc2O1	none (no result: Beta cell apopt, TMEM16A inh, ANO1 activ, CSC inhib)
Cc1ccc(CNC(=O)COC(=O)Cn2nc(C)c([N+](=O)[O-])c2C)cc1	MC4R antagonist 45.7 | cAMP nonselect inactive | MC4R antag conf 31.1
COc1cc(OC)c(OC)cc1CNC(=O)CCN1C(=O)c2cccc([N+](=O)[O-])c2C1=O	MC4R antagonist 31.6 | cAMP nonselect inactive | MC4R antag conf inactive
C/C(N)=C(/C#N)C(=O)COC(=O)C1CCN(S(=O)(=O)c2cccs2)CC1	none (no result: TMEM16A inh)
CCc1ccc(CNC(=O)C2CCCN(S(=O)(=O)N(CC)c3ccccc3)C2)cc1 (stereo unspecified)	none
CCC(C(=O)NC(C)(C)C)N(Cc1ccc(F)cc1)C(=O)c1snc(C(N)=O)c1N (stereo unspecified)	none (no result: Beta cell apopt)
O=S(=O)(c1ccc(SCCOc2ccc(Cl)cc2)nc1)N1CCCC1	none (no result: TMEM16A inh)
Cc1cc(C(=O)OCC(=O)Nc2ccccc2C)c(C)o1	none (no result: TMEM16A inh, CSC inhib)
CCOC(=O)C1CCCN(S(=O)(=O)c2cnc(Cl)c(Br)c2)C1 (stereo unspecified)	MC4R antagonist 52 | cAMP nonselect 15 | MC4R antag conf 38
CN(C)C(=O)c1cn(-c2ccc(Cl)cc2)c(=O)c2ccccc12	MC4R antagonist 32 | cAMP nonselect inactive | MC4R antag conf inactive
O=C(COC(=O)[C@H](Cc1ccccc1)NC(=O)c1ccco1)NCc1ccccc1	MC4R antagonist 29 | cAMP nonselect inactive | MC4R antag conf inactive
Cc1ccsc1C1C(C#N)=C(N)Oc2n[nH]c(C)c21 (stereo unspecified)	MC4R antagonist 29 | cAMP nonselect inactive | MC4R antag conf inactive
O=C(Oc1ccc(C(=S)N2CCOCC2)cc1)c1ccc([N+](=O)[O-])cc1	MC4R antagonist 34 (no result: Beta cell apopt) | cAMP nonselect inactive | MC4R antag conf inactive
C=CCn1cnc2c(oc3ccccc32)c1=O	none
O=C(OCCN1CCCCC1)c1ccccc1Br	MC4R antagonist 30 | cAMP nonselect inactive | MC4R antag conf inactive
CC1c2[nH]c3ccccc3c2CCN1C(=O)Nc1ccccc1 (stereo unspecified)	none
COc1ccc(NC(=O)c2ccccc2NS(=O)(=O)c2ccc(C)cc2)c([N+](=O)[O-])c1	none
COCCCn1cnnc1SC(C)C(=O)Nc1ccc(S(=O)(=O)N2CCOCC2)cc1 (stereo unspecified)	none (no result: TMEM16A inh)
COc1ccc(/C=N/Nc2nc(C)cc(-c3ccccc3)n2)cc1OC	none
COc1ccc(N(C(=O)c2ccco2)C(C(=O)NC2CCCCC2)c2cccs2)cc1OC (stereo unspecified)	none
CC(C)CNC(=O)COC(=O)c1ccc2c(c1)C(=O)N(Cc1ccco1)C2=O	none
COc1ccc(CC(=O)OCC(=O)NC2CCCC(C)C2C)cc1 (stereo unspecified)	none (no result: TMEM16A inh)
Cc1ccc(S(=O)(=O)NCC(=O)OCC(=O)NCc2ccc(F)cc2)cc1	MC4R antagonist 34 | cAMP nonselect 18 | MC4R antag conf inactive
CCOC(=O)C1=C(COC(=O)CNS(=O)(=O)c2ccc(C)c(C)c2)NC(=O)NC1C (stereo unspecified)	MC4R antagonist 30.1 (no result: Beta cell apopt, TMEM16A inh, ANO1 activ, CSC inhib) | cAMP nonselect inactive | MC4R antag conf inactive
CCCn1c(=S)[nH]c2cc(C(=O)N3CCN(c4ccccc4)CC3)ccc2c1=O	none (no result: Beta cell apopt, TMEM16A inh, ANO1 activ, CSC inhib)
S=C(NC1CC1)NC1CCCc2ccccc21 (stereo unspecified)	MC4R antagonist 28.5 | cAMP nonselect inactive | MC4R antag conf inactive
CC1(C(=O)N2CCC(CO)(Cc3cccc(C(F)(F)F)c3)CC2)CC1	MC4R antagonist 29.8 (no result: Beta cell apopt) | cAMP nonselect inactive | MC4R antag conf inactive
C[C@H](CO)N1C[C@H](C)[C@@H](CN(C)C(=O)Nc2ccc3c(c2)OCO3)Oc2c(NC(=O)Nc3ccc(C(F)(F)F)cc3)cccc2C1=O	MC4R antagonist 55.6 (no result: TMEM16A inh) | cAMP nonselect inactive | MC4R antag conf 30.0
Cc1cccc(Cn2ncc(Cl)c(Cl)c2=O)c1	MC4R antagonist 37 | cAMP nonselect 32 | MC4R antag conf 50
O=C(OCC(=O)N1CCCC1=O)c1nc(Cl)c(Cl)c(Cl)c1Cl	MC4R antagonist 29 | cAMP nonselect 23 | MC4R antag conf 47
Cc1ccc(C)c(OCCC(=O)OCC(=O)NC2CC2)c1	none
C=C1[C@H]2O[C@H]2[C@@H](OC(C)=O)[C@@]2(C)[C@@H](OC(C)=O)C[C@@H](OC(C)=O)[C@@](C)(O)[C@@H]2[C@@H](OC(C)=O)[C@@]2(O)[C@@H](C)C(=O)O[C@H]2[C@H]1Cl	none (no result: Beta cell apopt, TMEM16A inh, ANO1 activ, CSC inhib)
CC(C)(C)c1nc(SCC(=O)NC2CCCC2)c2ccccc2n1	MC4R antagonist 29 | cAMP nonselect inactive | MC4R antag conf inactive
CC(=O)c1c(C)[nH]c(C(=O)OCC(=O)Nc2ccccc2Cl)c1C	none
Cc1nc(C(C)NC(=O)c2ccc(OC3CCN(Cc4ccccn4)CC3)cc2)c(C)s1 (stereo unspecified)	none
CC(Sc1ccc2ccccc2n1)C(=O)O (stereo unspecified)	MC4R antagonist 58.0 (no result: Beta cell apopt, TMEM16A inh, CSC inhib) | cAMP nonselect 42.2 | MC4R antag conf 76.7
FC(F)(F)c1ccc(C2[C@H]3CN(Cc4ccc(-c5ccccc5)cc4)[C@H](c4ccccc4)C34CC2(c2cccnc2)C4)cc1 (stereo partly specified)	none (no result: ANO1 activ, MC4R antagonist, MC4R ag barr)
O=S(=O)(c1ccccc1)N1CCN(c2nnc(-c3ccccc3)c3ccccc23)CC1	MC4R antagonist 29.6 | cAMP nonselect inactive | MC4R antag conf inactive
